Here are results for 2 compounds from ChEMBL document CHEMBL3085664, “Structure-activity relationship of imidazopyridinium analogues as antagonists of neuropeptide s receptor” (J Med Chem, 2013).

Data set [1] concerns the target T1, Neuropeptide S receptor (Homo sapiens, UniProt Q6W5P4).
T1 sequence (Q6W5P4 whole entry): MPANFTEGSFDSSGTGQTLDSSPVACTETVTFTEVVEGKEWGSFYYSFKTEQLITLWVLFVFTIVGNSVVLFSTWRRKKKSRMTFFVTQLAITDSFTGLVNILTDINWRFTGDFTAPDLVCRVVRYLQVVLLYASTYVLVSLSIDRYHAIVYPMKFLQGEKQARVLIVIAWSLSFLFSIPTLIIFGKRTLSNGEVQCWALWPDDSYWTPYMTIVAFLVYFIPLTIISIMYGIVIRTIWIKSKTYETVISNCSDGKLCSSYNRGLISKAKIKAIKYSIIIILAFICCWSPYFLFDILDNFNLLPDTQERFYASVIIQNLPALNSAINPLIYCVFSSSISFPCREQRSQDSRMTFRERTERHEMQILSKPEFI
As to the kind of experiment: Displacement of [125I]Tyr10-NPS from neuropeptide S receptor (unknown origin). Summed up:
(§1)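 Whole CHO cells stably expressing human NPSR at 90–95% confluency in 24-well plates. Cells were incubated with 0.15 nM [125I]Y10-NPS plus increasing compound or unlabeled NPS in DMEM/0.1% BSA, 20°C, 1.5 hr. Nonspecific binding was defined with 1 µM unlabeled human NPS. Cells were washed, lysed in 1 N NaOH and counted by liquid scintillation. IC50 from one experiment in duplicate.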

The nature of data set [2]: Chemical stability of the compound in phosphate-buffered saline after 48 hrs. Format: physicochemical. To be noted: buffer. Summed up: (§2)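 Compound was held in Hank's balanced buffer solution or PBS for 48 hours and checked for decomposition to other species.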
The target of data set [3] is T1, Neuropeptide S receptor. Kind of data set: Antagonist activity at neuropeptide S receptor (unknown origin) expressed in CHO cells assessed as inhibition of NPS-induced calcium mobilization after 10 mins by fluorescence assay. It is filed as functional, cell-based. To be noted: read-out: IC50. In outline: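 CHO-NPSR cells, 2000/well in 1536-well plates, incubated overnight, then loaded with no-wash calcium dye for 1 h at 37°C. Compound in DMSO was added for 10 min. Baseline fluorescence was recorded 6 s at 1 Hz, then EC80 NPS in stimulation buffer was added and recording continued 4 min at 1 Hz on a kinetic reader. IC50 is the mean with SD of two independent experiments in duplicate.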
On the technique in general: A change in cytosolic calcium serves as a functional read-out for many receptors and channels.

Data set [4] addresses T1, Neuropeptide S receptor. As to the kind of experiment: Antagonist activity at neuropeptide S receptor (unknown origin) expressed in CHO cells assessed as cAMP level after 30 mins by […] assay. To be noted: read-out: IC50. Format: functional, cell-based. Summed up:
(§3)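 CHO cells stably expressing NPSR, 1800 cells/well in 1536-well format, seeded overnight at 37°C in medium without Geneticin. Stimulation buffer (PBS, 0.1% BSA, 0.05% Tween-20, 500µM Ro 20-1724, EC80 NPS) was added for 30 min at 37°C. cAMP was read by HTRF (d2-cAMP/cryptate anti-cAMP in lysis buffer, 30 min). IC50 is the mean with SD of two independent experiments, each run in duplicate.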

Data set [5] in a line: Chemical stability of the compound in HBBS buffer after 48 hrs. Format: physicochemical. Summed up:
as §2

Data set [6] concerns the target T1, Neuropeptide S receptor. Kind of data set: Antagonist activity at neuropeptide S receptor (unknown origin) expressed in CHO cells assessed as inhibition of NPS-induced ERK activation after 20 mins by HTRF assay. It is filed as cell-based. In general terms: TR-FRET usually uses a lanthanide donor and a delayed reading to cut background.
For data set [7], the target named is T1, Neuropeptide S receptor. Kind of data set: Antagonist activity at neuropeptide S receptor (unknown origin) assessed as cAMP level by cell based assay. Format: functional. In outline:
as §3
A general note: Changes in cAMP serve as a functional read-out for many G protein-coupled receptors.

The target in data set [8] is T1, Neuropeptide S receptor. As to the kind of experiment: Antagonist activity at neuropeptide S receptor (unknown origin) assessed as intracellular calcium level by cell based assay. Format: functional. In outline: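 CHO cells stably expressing NPSR were seeded at 2000 cells/well and incubated overnight at 37 °C, 5% CO2. They were loaded with no-wash calcium dye for 1 h, then preincubated with compound in DMSO for 10 min. Stimulation used NPS at EC80 in PBS/0.1% BSA/0.05% Tween-20 with 500 µM Ro 20-1724. Kinetic fluorescence was read at 1 Hz: 6 s baseline, then 4 min. IC50 is the mean ± SD of two independent experiments, each in duplicate.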

The nature of data set [9]: Metabolic stability in mouse liver microsomes assessed as compound remaining after 60 mins in absence NADPH. To be noted: read-out: Stability. It is filed as ADME, Microsome. Summed up:
(§4)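 Compound was incubated with mouse liver microsomes, and percent parent remaining was determined at 15, 30 and 60 min. Values are means from a single experiment run in duplicate.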

The nature of data set [10]: Drug level in mouse brain after 2 hrs. Format: ADME, tissue-based. To be noted: read-out: Drug uptake.
A short description of data set [11]: Drug level in mouse brain after 15 mins. It is filed as ADME, tissue-based. To be noted: read-out: Drug uptake.
Data set [12] can be described thus: Metabolic stability in mouse liver microsomes assessed as compound remaining after 15 mins in absence NADPH. Format: ADME, Microsome. Particulars: read-out: Stability. Summed up: as §4
Data set [13] can be described thus: Metabolic stability in mouse liver microsomes assessed as compound remaining after 30 mins in presence NADPH. It is filed as ADME, Microsome. Particulars: read-out: Stability. Summed up: as §4
Data set [14] is described as follows: Metabolic stability in mouse liver microsomes assessed as compound remaining after 15 mins in presence NADPH. Particulars: read-out: Stability. Format: ADME, Microsome. In outline:
as §4

Another data set has as its system Mus musculus. As to the kind of experiment: Inhibition of NPS-induced hyperlocomotion in mouse at 50 mg/kg, ip after 90 mins. It is filed as functional. To be noted: 1.5 h, route intraperitoneal.
A short description of data set [15]: Metabolic stability in mouse liver microsomes assessed as compound remaining after 30 mins in absence NADPH. It is filed as ADME, Microsome. To be noted: read-out: Stability. Summed up:
as §4

A short description of data set [16]: Metabolic stability in mouse liver microsomes assessed as compound remaining after 60 mins in presence NADPH. To be noted: read-out: Stability. Format: ADME, Microsome. In outline: as §4
Data set [17] addresses T1, Neuropeptide S receptor. Kind of data set: Displacement of [125I]Tyr10-NPS from human neuropeptide S receptor expressed in CHO cells after 1.5 hrs by liquid scintillation counting. Format: cell-based. In outline: as §1

Usually IC50 stands for the concentration that gives 50% inhibition. Consider `Cc1c(P(=S)(c2ccccc2)c2ccccc2)[n+]2ccccc2n1C.[I-]`, for which the IC50 is 84 nM on Neuropeptide S receptor [1]; 51 nM on Neuropeptide S receptor [3]; 1700 nM on Neuropeptide S receptor [4]; 30 nM on Neuropeptide S receptor [6]; 1700 nM on Neuropeptide S receptor [7]; 51 nM on Neuropeptide S receptor [8]. Moreover, the Stability entry in [2] and in data set [5] was “Stable” each time.
Usually inhibition in vivo stands for the relative decrease from the control value, in per cent. A higher inhibition in vivo goes with a response far below the control. Take `O=C(NCc1ccc(F)cc1)N1CCN2C(=O)OC(c3ccccc3)(c3ccccc3)C2C1` (centres undefined): the remaining at 1 h in data set [9] was 101%; in [16] it was 2%. In addition, the concentration at 2 h in data set [10] was 2 µM. The IC50 turned out to be 48 nM at Neuropeptide S receptor [1]; 420 nM at Neuropeptide S receptor [3]; 5.3 nM at Neuropeptide S receptor [4]; 14 nM at Neuropeptide S receptor [6]; 420 nM at Neuropeptide S receptor [7]; 28 nM at Neuropeptide S receptor [8]. The compound further returned a 50% inhibitory concentration (IC50) at Neuropeptide S receptor [17] of 25 nM. For the same compound, the concentration at 0.25 h in data set [11] was 6 µM. Moreover, the results for the remaining at 0.25 h in data set [12] and in [14] were 105% and 29%, respectively. In addition, the remaining at 0.5 h in data set [13] was found to be 9%; in data set [15], 96%. Moreover, in the data set with Mus musculus, testing at 50 mg/kg gave an inhibition in vivo of 50%.
